Reference: ChEMBL document CHEMBL1149431 (Bioorg Med Chem Lett, 2006)
The source made the active and inactive calls. The rule behind the calls is not given here.

Key:
[1] = Metabolic stability by incubation with human liver microsomes; assay type: ADME, Microsome
Summary of the method: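 Human liver microsomes (4 mg protein/mL) incubated with compound at 23 µM, 37 ± 1 °C, in 50 mM potassium phosphate pH 7.4 with 3 mM MgCl2 and 1 mM EDTA. Sampled at 0, 90 and 180 min; half-life calculated from loss of parent compound.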

[2] = Metabolic stability by incubation with human hepatocytes; assay type: ADME, cell-based, Liver, Hepatocyte
Summary of the method: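 Compounds at 23 µM incubated separately with pooled (n = 2) cryopreserved human hepatocytes (2 million cells/mL) in phenol-red-free Waymouth's medium with FBS 4.5%, insulin, glutamine 3.6 mM, pyruvate 4.5 mM, dexamethasone 0.9 µM; 1% methanol. Samples at 0, 180, 360 min quenched in acetonitrile, protein spun off. Half-life from parent disappearance.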

[3] = target: Sodium-dependent noradrenaline transporter (Homo sapiens, UniProt P23975); assay: Inhibition of reuptake of Norepinephrine
Chain of Sodium-dependent noradrenaline transporter (P23975 whole entry): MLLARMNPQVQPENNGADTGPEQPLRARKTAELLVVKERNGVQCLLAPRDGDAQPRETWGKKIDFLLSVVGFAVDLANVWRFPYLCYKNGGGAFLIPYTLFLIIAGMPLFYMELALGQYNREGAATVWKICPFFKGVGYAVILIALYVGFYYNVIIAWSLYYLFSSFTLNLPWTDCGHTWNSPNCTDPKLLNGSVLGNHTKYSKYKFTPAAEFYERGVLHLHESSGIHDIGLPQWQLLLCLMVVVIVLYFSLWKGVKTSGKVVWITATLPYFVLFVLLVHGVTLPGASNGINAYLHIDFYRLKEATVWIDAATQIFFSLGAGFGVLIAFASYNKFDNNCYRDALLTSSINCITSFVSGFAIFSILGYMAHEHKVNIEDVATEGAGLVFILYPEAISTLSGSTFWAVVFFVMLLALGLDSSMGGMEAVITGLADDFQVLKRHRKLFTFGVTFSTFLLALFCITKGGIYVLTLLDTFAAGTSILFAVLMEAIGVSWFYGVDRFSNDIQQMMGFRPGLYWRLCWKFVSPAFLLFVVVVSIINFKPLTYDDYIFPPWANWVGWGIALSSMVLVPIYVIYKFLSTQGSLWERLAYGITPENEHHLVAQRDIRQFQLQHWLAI

Rattus norvegicus [4] = assay: Effect on latency in tail flick in rat after 1,2,4 and 8 hrs of administration of 50 mg/kg, ip; assay type: functional, organism-based; parameters: dose 50 mg/kg
Summary of the method: (§1)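 Rat tail-flick model; single intraperitoneal dose of 50 mg/kg, with 5 mg/kg ip morphine and saline as controls. Tail-flick latency (s) read at 1, 2, 4 and 8 h after dosing. n = 9–10 per group; significance vs control by Dunnett's test (p<0.05, p<0.01).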

Rattus norvegicus [5] = assay: Effect on latency in tail flick in rat after 1 and 2 hrs of administration of 50 mg/kg, ip; assay type: functional, organism-based; parameters: dose 50 mg/kg; settings: tested as the 2H-labelled form; summary of the method: as §1

[2H]C([2H])([2H])N(C[C@H]1CCCC[C@]1(O)c1cccc(O)c1)C([2H])([2H])[2H]
half-life [1]: 12.4 h
half-life [2]: 27.5 h
IC50 [3]: 6.7 µM

COc1cccc([C@@]2(O)CCCC[C@@H]2CN(C)C)c1 [TRAMADOL]
half-life [1]: 12.3 h
half-life [2]: 16.1 h
Activity (Rattus norvegicus [4]): Active
Activity (Rattus norvegicus [4]; tested as the 2H-labelled form): Active
Activity (Rattus norvegicus [5]): Active
IC50 [3]: 0.79 µM

CN(C)C[C@H]1CCCC[C@]1(O)c1cccc(O)c1 [O-DESMETHYL TRAMADOL]
half-life [1]: 47 h
half-life [2]: 26 h
IC50 [3]: > 10 µM

[2H]C([2H])([2H])Oc1cccc([C@@]2(O)CCCC[C@@H]2CN(C)C)c1
half-life [1]: 12.4 h
half-life [2]: 22.2 h
IC50 [3]: 3.6 µM

[2H]C([2H])([2H])N(C[C@H]1CCCC[C@]1(O)c1cccc(OC)c1)C([2H])([2H])[2H]
half-life [1]: 9.12 h
half-life [2]: 14.2 h
IC50 [3]: 3.2 µM

[2H]C([2H])([2H])Oc1cccc([C@@]2(O)CCCC[C@@H]2CN(C([2H])([2H])[2H])C([2H])([2H])[2H])c1
half-life [1]: 120 h
half-life [2]: 60.2 h
IC50 [3]: 2 µM
